In ChEMBL document CHEMBL1148374 (J Med Chem, 2004):
Where a SMILES comes first, the peptide text is derived from it. [ ]: non-standard residue; d: D form. The star is where a group is joined. Tyr(Nα,Nα-allyl2) = C=CCN(CC=C)[C@@H](Cc1ccc(O)cc1)C(=O)*; Aib = CC(C)(N)C(=O)O

Key:
[1] = target: T1, Delta-type opioid receptor (Homo sapiens, UniProt P41143); assay: Inverse agonist potency at cloned human opioid receptor delta 1; type: functional
[2] = target: Opioid receptors; delta & kappa (Homo sapiens) (UniProt P41145+P41143); assay: Selectivity ratio of agonist stimulated [35S]GTP-gamma-S, binding in cloned human kappa-opioid receptor versus delta-opioid receptor; type: functional
[3] = target: Kappa-type opioid receptor (Homo sapiens) (UniProt P41145); assay: Ability to inhibit agonist-stimulated (U69,593) [35S]GTP-gamma-S, binding, using cloned human Opioid receptor kappa 1 expressed in CHO cells; type: functional, cell-based
Outline: (§1)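 Agonist dose-response curves in [35S]GTPγS binding were run with and without one fixed concentration of test compound, with 10 μM GDP final. Ke = [L]/((A'/A)−1), where A' and A are agonist EC50 with and without antagonist. Mean ± SE from at least three independent experiments.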

[4] = target: Opioid receptors; mu & delta (Homo sapiens) (UniProt P41143+P35372); assay: Selectivity ratio of agonist stimulated [35S]GTP-gamma-S, binding in cloned human mu-opioid receptor versus delta-opioid receptor; type: functional
[5] = target: Mu-type opioid receptor (Homo sapiens) (UniProt P35372); assay: Ability to inhibit agonist-stimulated (DAMGO) [35S]GTP-gamma-S, binding, using cloned human Opioid receptor mu 1expressed in CHO cells; type: functional, cell-based; outline: as §1
[6] = target: T1, Delta-type opioid receptor; assay: Efficacy at cloned human opioid receptor delta 1, expressed as percent of basal binding
[7] = target: T1, Delta-type opioid receptor; assay: Ability to inhibit agonist-stimulated (DPDPE) [35S]GTP-gamma-S, binding, using cloned human opioid receptor delta 1 expressed in CHO cells; type: functional, cell-based; outline: as §1
[8] = target: T1, Delta-type opioid receptor; assay: [3H]-Cl-DPDPE competition binding assay using human cloned opioid receptor delta 1
[9] = target: T1, Delta-type opioid receptor; assay: Inverse agonist potency at cloned human delta-opioid receptor; type: functional
[10] = target: T1, Delta-type opioid receptor; assay: Binding affinity towards opioid receptor delta 1 expressed in CHO cells was determined by using [3H]DPDPE as radioligand; type: cell-based

Kappa-type opioid receptor (Homo sapiens), sequence (P41145 whole entry): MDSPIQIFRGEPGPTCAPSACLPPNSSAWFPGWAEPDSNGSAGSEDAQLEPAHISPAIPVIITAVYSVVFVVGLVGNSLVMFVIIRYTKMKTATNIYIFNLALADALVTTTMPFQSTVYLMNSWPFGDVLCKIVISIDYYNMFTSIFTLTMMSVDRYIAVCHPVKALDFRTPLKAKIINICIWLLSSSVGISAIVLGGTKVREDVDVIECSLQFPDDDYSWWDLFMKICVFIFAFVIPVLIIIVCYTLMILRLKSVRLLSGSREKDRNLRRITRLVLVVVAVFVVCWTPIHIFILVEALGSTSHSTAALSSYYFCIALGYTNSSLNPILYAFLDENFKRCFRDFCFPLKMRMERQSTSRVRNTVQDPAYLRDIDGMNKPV
Mu-type opioid receptor (Homo sapiens), sequence (P35372 whole entry): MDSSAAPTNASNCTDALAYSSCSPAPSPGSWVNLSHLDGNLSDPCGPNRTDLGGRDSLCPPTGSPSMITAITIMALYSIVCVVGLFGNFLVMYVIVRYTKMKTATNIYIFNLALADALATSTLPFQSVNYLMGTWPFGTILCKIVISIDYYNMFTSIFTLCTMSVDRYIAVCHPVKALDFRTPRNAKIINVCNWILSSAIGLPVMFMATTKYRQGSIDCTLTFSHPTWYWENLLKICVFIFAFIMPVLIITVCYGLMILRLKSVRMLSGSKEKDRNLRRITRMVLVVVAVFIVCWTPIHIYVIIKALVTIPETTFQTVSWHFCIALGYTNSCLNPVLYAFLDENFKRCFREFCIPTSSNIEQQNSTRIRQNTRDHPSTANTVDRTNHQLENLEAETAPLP
Opioid receptors; mu & delta (Homo sapiens), sequence (P35372 whole entry, looked up): as the sequence (P35372 whole entry) above
Opioid receptors; mu & delta (Homo sapiens), sequence (P41143 whole entry, looked up): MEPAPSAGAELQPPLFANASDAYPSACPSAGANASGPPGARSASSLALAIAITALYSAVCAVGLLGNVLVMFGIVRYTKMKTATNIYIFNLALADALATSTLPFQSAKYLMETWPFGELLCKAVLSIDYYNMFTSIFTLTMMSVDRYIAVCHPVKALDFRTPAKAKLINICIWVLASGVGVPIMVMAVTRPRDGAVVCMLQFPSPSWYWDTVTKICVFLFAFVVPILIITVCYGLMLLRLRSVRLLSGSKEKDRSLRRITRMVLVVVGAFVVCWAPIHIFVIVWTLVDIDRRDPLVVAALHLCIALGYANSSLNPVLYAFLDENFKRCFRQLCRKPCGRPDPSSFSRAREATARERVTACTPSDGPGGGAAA
Opioid receptors; delta & kappa (Homo sapiens), sequence (P41143 whole entry, looked up): as above
Opioid receptors; delta & kappa (Homo sapiens), sequence (P41145 whole entry, looked up): as the sequence (P41145 whole entry) above
T1 sequence (P41143 whole entry): as the sequence (P41143 whole entry, looked up) above

Compound | IC50 [1] [nM] | Selectivity ratio [2] | Ke [3] [nM] | Selectivity ratio [4] | Ke [5] [nM] | Basal binding [6] [%] | Ke [7] [nM] | Ki [8] [nM] | IC50 [9] [nM] | Ki [10] [nM]
CC1CN(CCCc2ccccc2)C2C[C@H](NC(=O)C3(c4ccccc4)CCCC3)CC1(c1cccc(O)c1)C2 (stereo partly drawn) | 15.2 | 1.3 | 5.51 | 9.5 | 40.3 | 78 | 4.24 | 9.3 | – | –
Cc1ccccc1/C=C/CN1CC[C@@](C)(c2cccc(O)c2)[C@@H](C)C1 | 2.8 | – | – | – | – | 76 | – | – | – | –
Oc1ccc2c3c1O[C@H]1c4[nH]c5ccccc5c4C[C@@]4(O)[C@@H](C2)N(CC2CC2)CC[C@]314 | – | – | 16.1 | – | 33 | – | 0.21 | – | – | –
CC1CN(CCCc2ccccc2)C2CC(NC(=O)C3(c4ccccc4)CCCC3)CC1(c1cccc(O)c1)C2 (racemic) | – | 6.4 | 3.52 | 22 | 12.2 | – | 0.55 | 2.1 | 2.4 | –
CC1CN(CCCc2ccccc2)C2C[C@@H](NC(=O)C3(c4ccccc4)CCCC3)CC1(c1cccc(O)c1)C2 (single isomer, unassigned; (+)) | – | 119 | 17.9 | 58 | 8.7 | – | 0.15 | 0.96 | 1.8 | –
C=CCN(CC=C)[C@@H](Cc1ccc(O)cc1)C(=O)NC(C)(C)C(=O)NC(C)(C)C(=O)N[C@@H](Cc1ccccc1)C(=O)N[C@@H](CC(C)C)C(=O)O ({Tyr(Nα,Nα-allyl2)}-[Aib][Aib]FL-OH) | – | 43 | 339 | 5.4 | 42 | – | 7.85 | – | – | 19.1
